Screens from PubChem.
ANO1 block: inhibitors of mouse TMEM16A calcium-activated chloride channel; HEK293 TMEM16A/YFP iodide influx fluorescence, ionomycin; normalized B-score (activity score, 25-100; higher = stronger inhibition) at 10 µM; 1.2% of 310,000 active; AID 588511;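 active = ratio plate-corrected score three or more library SD toward inhibition, starting fluorescence score within five deviations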;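 note: score derived from kinetic fluorescence span divided by baseline fluorescence per well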
Target sequence (Q8BHY3 whole entry, looked up): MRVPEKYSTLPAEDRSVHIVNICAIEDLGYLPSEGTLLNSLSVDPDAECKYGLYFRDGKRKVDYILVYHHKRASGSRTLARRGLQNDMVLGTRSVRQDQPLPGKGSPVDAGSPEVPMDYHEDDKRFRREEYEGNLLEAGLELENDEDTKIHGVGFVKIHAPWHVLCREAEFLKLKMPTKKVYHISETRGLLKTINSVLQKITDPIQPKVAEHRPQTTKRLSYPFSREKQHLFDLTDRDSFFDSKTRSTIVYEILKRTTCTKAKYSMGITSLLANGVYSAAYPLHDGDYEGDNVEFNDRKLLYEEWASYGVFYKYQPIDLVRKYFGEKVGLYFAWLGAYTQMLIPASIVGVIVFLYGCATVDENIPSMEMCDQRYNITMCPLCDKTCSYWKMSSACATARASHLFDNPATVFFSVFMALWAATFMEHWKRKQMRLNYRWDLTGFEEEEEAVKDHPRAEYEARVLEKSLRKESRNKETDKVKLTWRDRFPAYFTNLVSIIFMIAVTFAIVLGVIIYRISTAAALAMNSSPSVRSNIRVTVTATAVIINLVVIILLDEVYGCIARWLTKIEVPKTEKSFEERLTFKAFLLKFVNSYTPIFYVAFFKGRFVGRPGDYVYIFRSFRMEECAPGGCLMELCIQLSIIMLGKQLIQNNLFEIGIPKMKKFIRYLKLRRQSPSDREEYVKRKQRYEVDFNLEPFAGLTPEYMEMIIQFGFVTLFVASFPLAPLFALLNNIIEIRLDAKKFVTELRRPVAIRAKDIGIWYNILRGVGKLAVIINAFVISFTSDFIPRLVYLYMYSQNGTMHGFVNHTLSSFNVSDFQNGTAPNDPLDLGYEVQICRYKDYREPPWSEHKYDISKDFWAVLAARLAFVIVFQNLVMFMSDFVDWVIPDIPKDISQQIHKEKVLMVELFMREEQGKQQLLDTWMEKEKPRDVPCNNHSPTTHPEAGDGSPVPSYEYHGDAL
ANO1 activ: mouse TMEM16A channel activation, primary screen | Q8BHY3 | HEK293 TMEM16A/YFP-H148Q/I152L, iodide quench fluorescence; active compounds read low | B-score at 10 µM | 0.3% of 340,000 active | AID 623877;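 active = fluorescence-ratio B-score plate-corrected deviation score at least 3 library SD below zero, with starting fluorescence score within 5 deviations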;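 note: channel opened by trigger with iodide after compound preincubation; score built on the fluorescence ratio of max minus min over baseline; more negative score means more quench and so TMEM16A activation or potentiation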
MC4R antag cAMP: human MC4R antagonism in cAMP assay | P32245 | MC4R-expressing cells, MTII-stimulated cAMP, LANCE TR-FRET | inhibition, % at 6.5 µM | 0.48% of 360,000 active | AID 540295;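 active = inhibition above its plate's cutoff, the mean of tested wells on that plate plus 3 SD, cut at about 29% in these data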;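 note: 0% = Melanotan II alone and 100% = Melanotan II plus saturating MCL0020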
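Assay system: human MC4R-expressing U2OS cells; reagent: Melanotan II stimulation of cells; dosing: 6.5 µM single dose; timing: compound 30 min, challenge 1 h, detection 1 h; signal: TR-FRET cAMP assay; replicates: one well per compound, no replicates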
MIN6 prolif: MIN6 beta-cell proliferation induction. MIN6 cells proliferation, ATPlite luminescence, 48 h; cells starved in 0.2% serum; 100% = growth in 10% serum. proliferation, % at 10 µM. 0.29% of 330,000 active. AID 2380;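 active = compounds whose signal lies at least 3.5 SD above the mean of all wells on their plate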;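 note: 0% = DMSO-treated cells in low-serum medium and 100% = 10% serum control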
m5-HT2A agonist: agonists of mouse serotonin 5-HT2A receptor (HTR2A); CHO-K1 mHTR2A beta-arrestin complementation, luminescence; percent of 30 µM serotonin response; 0.66% of 360,000 active; P35363; activation, % at 7.6 µM;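 active = activation above a run cutoff, the mean activation of all tested compounds plus 3 SD, cut at about 14% in these data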;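 note: 0% = plate median of compound wells and 100% = 30 µM serotonin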
MC4R ag barr: human MC4R agonism via beta-arrestin. P32245. U2OS MC4R beta-arrestin complementation, luminescence; percent of melanotan II response, DMSO zero. activation, % at 8.9 µM. 0.98% of 360,000 active. AID 540308;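 active = activation above a per-plate cutoff, the mean activation of sample wells on that plate plus 3 SD, cut at about 8% in these data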
* = called active by the depositor; i = inactive; · = no result shown. Shown are actives, neighbours in structure and some others; about 3.4% of the full set was active somewhere.

SMILES	ANO1 block	ANO1 activ	MC4R antag cAMP	MIN6 prolif	m5-HT2A agonist	MC4R ag barr
Cc1ccc(-c2nc3c(c(=O)[nH]c(=O)n3CC(C)C)n2CC(C)C)cc1[N+](=O)[O-]	i	-4.6*	4	2	-3	2
CC(=O)Nc1ccc(OCC(O)CN2CCN(S(=O)(=O)c3ccc(NC(C)=O)cc3)CC2)cc1 (stereo unspecified)	100*	i	3	-1	2	-1
COCCCNCCOCCSc1ccc(Cl)cc1	i	i	0	0	-1	1
CCC(=O)Nc1cc(SCCO)cc([N+](=O)[O-])c1	100*	i	1	-3	0	0
O=C(NCc1ccccn1)C1CC(c2ccccc2Cl)=NO1 (stereo unspecified)	i	i	-5	-1	15*	-2
O=C(NCc1nnnn1-c1ccc(F)cc1)C(=O)c1c[nH]c2ccccc12	·	·	1	·	-2	-1
O=C(COC(=O)c1ccc[nH]c1=O)NC1CCCCCCC1	i	-22*	-4	1	4	-1
Nc1ccn([C@@H]2O[C@H](CNCc3ccc(C#CCCO)cc3)[C@@H](O)[C@H]2O)c(=O)n1	·	·	6	·	-1	-1
COc1ccc(N2C(=S)N=C(Nc3ccccc3)C23CCCCC3)cc1	i	i	20	-2	-2	14*
N#C/C(=C/c1ccc(N2CCCCCC2)o1)c1cccc(F)c1	i	i	10	-6	1	8.7*
COC(=O)C1=C(C(=O)OC)SC2(S1)C(C(=O)OC)=C(C(=O)OC)SC1=C2c2cc(C)ccc2NC1(C)C	i	i	53*	-7	3	-1
COc1ccc2cc3cc(C(=O)NCCC(C)C)oc3nc2c1	i	i	11	-2	-9	8.8*
Cc1cc(N2CCCC2=O)cc(C)c1S(=O)(=O)Nc1c(C)nn(C)c1C	i	i	4	-3	-3	-2
CN1CCN(c2ccc(NC(=O)c3ccc(-c4cccc([N+](=O)[O-])c4)o3)cc2)CC1	i	i	-6	-5	-10	-2
CN(C(=O)COC(=O)CNC(=O)c1cccs1)c1c(N)n(Cc2ccccc2)c(=O)[nH]c1=O	·	i	10	-5	-3	0
CCOC(=O)CNc1c(-c2ccccc2)nc2ccc(Cl)cn12	i	i	0	-1	-1	0
Cc1ccc(NC(=S)NNC(=O)c2ccccc2O)c(C)c1	100*	i	-1	0	1	-1
OC(c1ccc(-c2ccccc2)cc1)c1ncc(-c2ccc(C(F)(F)F)cc2)[nH]1 (stereo unspecified)	·	·	11	·	-4	9.5*
O=C(Cn1cccc1C(=O)c1ccccc1)NCc1ccccc1Cl	i	i	7	-3	5	0
CCCn1c(C)cc(C(=O)COC(=O)c2cc(=O)[nH]c3ccccc23)c1C	·	·	-4	·	1	8.9*
CCN(CC(=O)Nc1c(F)cccc1F)C(=O)/C=C/c1ccc2c(c1)OCO2	i	i	-3	-6	-2	-3
C[C@@H]1CN([C@H](C)CO)C(=O)c2cc(Br)cnc2O[C@H]1CN(C)C(=O)Nc1ccccc1F	·	·	-2	·	7	1
COc1ccc(-c2csc(NC(=O)c3ccccc3NS(=O)(=O)c3ccc(C)cc3)n2)cc1	100*	i	15	0	14	3
Cc1cc(OCC(=O)OCC(=O)NCc2cccs2)ccc1Cl	·	i	0	-1	-2	-2
C#CCOCCOCCOCCNc1nc(N2CCN(C(=O)CCCCCCCCCCNC(=O)[C@H]([C@@H](C)CC)n3cc(CCCCN=C(N)N)nn3)CC2)nc(N2CCN(C(=O)CCCCCCCCCCNC(=O)[C@H](CCCN=C(N)N)n3cc(C[C@@H](C)CC)nn3)CC2)n1	25*	·	·	-8	·	·
CCN1CCN(c2ccc(N3CCN(C(=O)c4ccc(Br)o4)CC3)nn2)CC1	i	i	0	-3	6	0
CC(C)=CCC[C@H](C)C[C@@H]1CC2=C(C(=O)OC(C)(C)O2)[C@H](c2ccc(Cl)cc2)O1	·	·	·	·	-2	·
Clc1ccc(OCc2nn3c(-c4ccccc4)nnc3s2)c(Cl)c1	i	i	12	3	2	8.9*
